Assays:
Type in all cases: functional, cell-based
PC-3 = test: Cytotoxicity against human PC3 cells assessed as cell growth inhibition after 48 hrs by MTT assay; details: PC-3, 48 h
Method in brief: (§1)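 MTT assay. Cells were seeded at 1×10^4 per well in their medium with 10% FBS and allowed 24 h at 37 °C. Compound diluted in medium was added alongside a vehicle control and left for 48 h. MTT (0.5 mg/mL) was then added for 4 h, formazan dissolved in DMSO, and absorbance read at 570 nm. IC50 is the concentration inhibiting 50% of cells.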

DU-145 = test: Cytotoxicity against human DU145 cells assessed as cell growth inhibition after 48 hrs by MTT assay; details: DU-145, 48 h; method in brief: as §1
MCF7 = test: Cytotoxicity against human MCF7 cells assessed as cell growth inhibition after 48 hrs by MTT assay; details: MCF7, 48 h; method in brief: as §1
A549 = test: Cytotoxicity against human A549 cells assessed as cell growth inhibition after 48 hrs by MTT assay; details: A549, 48 h; method in brief: as §1
HT-29 = test: Cytotoxicity against human HT-29 cells assessed as cell growth inhibition after 48 hrs by MTT assay; details: HT-29, 48 h; method in brief: as §1
HCT-116 = test: Cytotoxicity against human HCT116 cells assessed as cell growth inhibition after 48 hrs by MTT assay; details: HCT-116, 48 h; method in brief: as §1

`COc1cccc(C2CC(=O)Nc3c2c2cc(OC)c(OC)cc2c2cc(OC)c(OC)cc32)c1` (stereo unspecified) was tested. Which IC50 (PC-3) did it give?
The IC50 was > 20 µM.

What about the IC50 (DU-145) of the same molecule?
Its IC50 is 18.9 µM.

What about the IC50 (MCF7) of the same molecule?
The IC50 was > 20 µM.

And the IC50 (A549)?
Its IC50 is > 20 µM.

What about the IC50 (HT-29) of the same molecule?
Its IC50 is > 20 µM.

What about the IC50 (HCT-116) of the same molecule?
The IC50 was > 20 µM.

Which results are given for `COc1cc2c3c(c4cc(OC)c(OC)cc4c2cc1OC)C(c1ccc(F)c(F)c1)CC(=O)N3` (stereo unspecified)?
IC50 (PC-3): > 20 µM; IC50 (DU-145): > 20 µM; IC50 (MCF7): > 20 µM; IC50 (A549): 7.78 µM; IC50 (HT-29): 17.9 µM; IC50 (HCT-116): 13.4 µM

For `COc1cc2c3c(c4cc(OC)c(OC)cc4c2cc1OC)C(c1ccc(O)c(O)c1)CC(=O)N3` (stereo unspecified), which IC50 (PC-3) is on record?
Its IC50 is 19.8 µM.

What about the IC50 (DU-145) of the same molecule?
The IC50 was > 20 µM.

What about the IC50 (MCF7) of the same molecule?
The IC50 was > 20 µM.

And the IC50 (A549)?
Its IC50 is 11.6 µM.

And the IC50 (HT-29)?
The IC50 was 10.3 µM.

What about the IC50 (HCT-116) of the same molecule?
Its IC50 is 12.6 µM.

Which results are given for `COc1cc2c3c(c4cc(OC)c(OC)cc4c2cc1OC)C(c1ccccc1)CC(=O)N3` (stereo unspecified)?
IC50 (PC-3): > 20 µM; IC50 (DU-145): 18.8 µM; IC50 (MCF7): > 20 µM; IC50 (A549): > 20 µM; IC50 (HT-29): > 20 µM; IC50 (HCT-116): > 20 µM

Which results are given for `COc1cc2c3c(c4cc(OC)c(OC)cc4c2cc1OC)C(c1ccc(Cl)cc1)CC(=O)N3` (stereo unspecified)?
IC50 (PC-3): > 20 µM; IC50 (DU-145): 19 µM; IC50 (MCF7): > 20 µM; IC50 (A549): 6.49 µM; IC50 (HT-29): 13.8 µM; IC50 (HCT-116): 14.2 µM

Which IC50 (PC-3) does the source give for `COc1ccc(C2CC(=O)Nc3c2c2cc(OC)c(OC)cc2c2cc(OC)c(OC)cc32)cc1` (stereo unspecified) here?
The IC50 was 19.1 µM.

And the IC50 (DU-145)?
The IC50 was 17 µM.

And the IC50 (MCF7)?
Its IC50 is > 20 µM.

What about the IC50 (A549) of the same molecule?
The IC50 was 8.94 µM.

And the IC50 (HT-29)?
Its IC50 is 16.7 µM.

And the IC50 (HCT-116)?
The IC50 was > 20 µM.

For `COc1cc2c3c(c4cc(OC)c(OC)cc4c2cc1OC)C(c1cccc(C(F)(F)F)c1)CC(=O)N3` (stereo unspecified), which IC50 (PC-3) is on record?
The IC50 was 18.5 µM.

And the IC50 (DU-145)?
The IC50 was 6.19 µM.

And the IC50 (MCF7)?
The IC50 was > 20 µM.

And the IC50 (A549)?
The IC50 was 5.03 µM.

And the IC50 (HT-29)?
The IC50 was 18.7 µM.

What about the IC50 (HCT-116) of the same molecule?
The IC50 was 15.4 µM.

How did the IC50 (PC-3) turn out when `COc1cc2c3c(c4cc(OC)c(OC)cc4c2cc1OC)C(c1cccc(Br)c1)CC(=O)N3` (stereo unspecified) was run?
The IC50 was > 20 µM.

What about the IC50 (DU-145) of the same molecule?
The IC50 was 18.5 µM.

And the IC50 (MCF7)?
The IC50 was > 20 µM.

What about the IC50 (A549) of the same molecule?
The IC50 was > 20 µM.

And the IC50 (HT-29)?
The IC50 was > 20 µM.

What about the IC50 (HCT-116) of the same molecule?
The IC50 was > 20 µM.

For `COc1cc2c3c(c4cc(OC)c(OC)cc4c2cc1OC)C(c1ccc(C)cc1)CC(=O)N3` (stereo unspecified), which IC50 (PC-3) is on record?
Its IC50 is > 20 µM.

What about the IC50 (DU-145) of the same molecule?
The IC50 was 16.9 µM.

And the IC50 (MCF7)?
Its IC50 is > 20 µM.

What about the IC50 (A549) of the same molecule?
Its IC50 is 16.7 µM.

What about the IC50 (HT-29) of the same molecule?
The IC50 was > 20 µM.

And the IC50 (HCT-116)?
The IC50 was > 20 µM.

Which results are given for `COc1cc2c3c(c4cc(OC)c(OC)cc4c2cc1OC)C(c1ccc(Br)cc1)CC(=O)N3` (stereo unspecified)?
IC50 (PC-3): > 20 µM; IC50 (DU-145): > 20 µM; IC50 (MCF7): > 20 µM; IC50 (A549): 7.16 µM; IC50 (HT-29): 15.5 µM; IC50 (HCT-116): 16.5 µM

With `COc1ccc(C2CC(=O)Nc3c2c2cc(OC)c(OC)cc2c2cc(OC)c(OC)cc32)cc1OC` (stereo unspecified) as the molecule, how does the IC50 (PC-3) read?
Its IC50 is > 20 µM.

And the IC50 (DU-145)?
The IC50 was 13.1 µM.

What about the IC50 (MCF7) of the same molecule?
Its IC50 is > 20 µM.

And the IC50 (A549)?
The IC50 was 4.09 µM.

What about the IC50 (HT-29) of the same molecule?
Its IC50 is 12.2 µM.

And the IC50 (HCT-116)?
The IC50 was 8.12 µM.

Which results are given for `COc1cc2c3c(c4cc(OC)c(OC)cc4c2cc1OC)C(c1ccc(F)cc1)CC(=O)N3` (stereo unspecified)?
IC50 (PC-3): 19.9 µM; IC50 (DU-145): 11.1 µM; IC50 (MCF7): 12.2 µM; IC50 (A549): 6.29 µM; IC50 (HT-29): 17.4 µM; IC50 (HCT-116): 16.2 µM

For `COc1cc2c3c(c4cc(OC)c(OC)cc4c2cc1OC)C(c1ccc2c(c1)OCCO2)CC(=O)N3` (stereo unspecified), which IC50 (PC-3) is on record?
Its IC50 is 18.4 µM.

What about the IC50 (DU-145) of the same molecule?
Its IC50 is > 20 µM.

And the IC50 (MCF7)?
The IC50 was > 20 µM.

What about the IC50 (A549) of the same molecule?
Its IC50 is 7.95 µM.

What about the IC50 (HT-29) of the same molecule?
The IC50 was > 20 µM.

What about the IC50 (HCT-116) of the same molecule?
Its IC50 is > 20 µM.

What does the source list for `COc1cc2c3c(c4cc(OC)c(OC)cc4c2cc1OC)C(c1cccs1)CC(=O)N3` (stereo unspecified)?
IC50 (PC-3): > 20 µM; IC50 (DU-145): > 20 µM; IC50 (MCF7): > 20 µM; IC50 (A549): 8.5 µM; IC50 (HT-29): 18.9 µM; IC50 (HCT-116): 13.8 µM

Which results are given for `COc1cc2c3c(c4cc(OC)c(OC)cc4c2cc1OC)C(c1cccc2ccccc12)CC(=O)N3` (stereo unspecified)?
IC50 (DU-145): 16.1 µM; IC50 (MCF7): > 20 µM; IC50 (A549): 14.7 µM; IC50 (HT-29): 18.4 µM; IC50 (HCT-116): 17.2 µM

Which results are given for `COc1cc([C@@H]2c3cc4c(cc3[C@@H](O[C@@H]3O[C@@H]5CO[C@@H](C)O[C@H]5[C@H](O)[C@H]3O)[C@H]3COC(=O)[C@H]23)OCO4)cc(OC)c1O` [ETOPOSIDE]?
IC50 (PC-3): 5.4 µM; IC50 (DU-145): 2.13 µM; IC50 (MCF7): 2.03 µM; IC50 (A549): 3.25 µM; IC50 (HCT-116): 2.6 µM

`COc1cc2c3c(c4cc(OC)c(OC)cc4c2cc1OC)C(c1ccc(C(C)C)cc1)CC(=O)N3` (stereo unspecified) was tested. Which IC50 (PC-3) did it give?
The IC50 was > 20 µM.

And the IC50 (DU-145)?
The IC50 was 18.2 µM.

And the IC50 (MCF7)?
Its IC50 is > 20 µM.

What about the IC50 (A549) of the same molecule?
The IC50 was 8.84 µM.

What about the IC50 (HT-29) of the same molecule?
Its IC50 is 16 µM.

What about the IC50 (HCT-116) of the same molecule?
The IC50 was > 20 µM.

How did the IC50 (PC-3) turn out when `COc1cc2c3c(c4cc(OC)c(OC)cc4c2cc1OC)C(c1sccc1C)CC(=O)N3` (stereo unspecified) was run?
Its IC50 is > 20 µM.

And the IC50 (DU-145)?
The IC50 was 19.6 µM.

And the IC50 (MCF7)?
Its IC50 is > 20 µM.

And the IC50 (A549)?
The IC50 was 15.4 µM.

What about the IC50 (HT-29) of the same molecule?
Its IC50 is > 20 µM.

And the IC50 (HCT-116)?
Its IC50 is > 20 µM.

Source: ChEMBL document CHEMBL4219132, “Sulfamic acid promoted one-pot synthesis of phenanthrene fused-dihydrodibenzo-quinolinones: Anticancer activity, tubulin polymerization inhibition and apoptosis inducing studies” (Bioorg Med Chem, 2018)
